Calls of active or inactive are those of the source. The rule behind the calls is not given here.
Assays:
[1] = tested on: HL-60; assay: Cytotoxicity against human HL60 cells after 72 hrs using trypan blue exclusion staining by DCC method; assay type: functional, cell-based; conditions: HL-60, 72 h
How it was run: (§1)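 For trypan blue dye-exclusion direct cell counting, HL-60 cells were seeded at 1 × 10⁵ cells/mL. Compound at 0–10 µM, or 1% DMSO control, was added after 24 h. Viable counts were taken after 24, 48 and 72 h. IC50 (50% inhibition of viability) came from growth curves, as mean ± S.D., n = 3.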

[2] = tested on: HL-60; assay: Induction of necrosis in human HL60 cells assessed as cell shrinking at 5 uM after 24 hrs by propidium iodide staining based fluorescence microscopy; assay type: functional
[3] = tested on: HL-60; assay: Cytotoxicity against BSO pretreated human HL60 cells assessed as cell viability at 1.5 uM treated 6 hrs after BSO addition measured after 48 hrs by trypan blue exclusion assay; assay type: functional, cell-based
How it was run: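 HL-60 cells were pretreated 6 h with L-buthionine-sulfoximine (10 µM), then exposed to 1.5, 3.0 or 1.0 µM compound for 48 h. Viable cells were counted by trypan blue staining and expressed as percentage of all cells.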

[4] = tested on: HL-60; assay: Decrease in intracellular glutathione level in human HL60 cells at 2 uM after 24 hrs by spectrophotometric analysis; assay type: functional, cell-based
[5] = tested on: HL-60; assay: Decrease in intracellular glutathione level in human HL60 cells at 2 uM after 2 hrs by spectrophotometric analysis; assay type: functional, cell-based
[6] = tested on: A2780; assay: Drug uptake in human A2780 cells at 5 uM after 4 hrs by Hoechst staining based fluorescence microscopy; assay type: ADME, cell-based; conditions: a2780, 4 h
[7] = tested on: HL-60; assay: Drug uptake in human HL60 cells at 5 uM after 4 hrs by Hoechst staining based fluorescence microscopy; assay type: ADME, cell-based; conditions: hl-60, 4 h
How it was run: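 HL-60 cells were exposed to 5 µM for 4 h at 37 °C, 5% CO₂, then washed in PBS. Intrinsic blue fluorescence was viewed by optical and fluorescence microscopy. Untreated control cells were stained with Hoechst 33342 (10 µM, 10 min).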

[8] = tested on: A2780; assay: Cytotoxicity against human A2780 cells after 72 hrs by MTT assay; assay type: functional, cell-based; conditions: A2780, 72 h
How it was run: (§2)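 HL-60, L1210 and A2780 cells were grown in RPMI 1640 with 10% FBS, penicillin and streptomycin at 37 °C, 5% CO₂; HL-60 and A2780 medium also had 2 mM glutamine. Cells were exposed to 0–30 µM for 48 or 72 h. Viability was read by MTT microculture tetrazolium assay and IC50 was determined.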

[9] = tested on: HL-60; assay: Cytotoxicity against human HL60 cells after 48 hrs using trypan blue exclusion staining by DCC method; assay type: functional, cell-based; conditions: HL-60, 48 h; how it was run: as §1
[10] = tested on: A2780; assay: Cytotoxicity against human A2780 cells after 48 hrs by MTT assay; assay type: functional, cell-based; conditions: A2780, 48 h; how it was run: as §2
[11] = tested on: L1210; assay: Cytotoxicity against mouse L1210 cells after 72 hrs by MTT assay; assay type: functional, cell-based; conditions: L1210, 72 h; how it was run: as §2
[12] = tested on: L1210; assay: Cytotoxicity against mouse L1210 cells after 48 hrs by MTT assay; assay type: functional, cell-based; conditions: L1210, 48 h; how it was run: as §2
[13] = tested on: HL-60; assay: Cytotoxicity against human HL60 cells after 48 hrs by MTT assay; assay type: functional, cell-based; conditions: HL-60, 48 h; how it was run: as §2
[14] = tested on: HL-60; assay: Cytotoxicity against human HL60 cells after 72 hrs by MTT assay; assay type: functional, cell-based; conditions: HL-60, 72 h; how it was run: as §2
[15] = tested on: Nucleic Acid; assay: Ratio of acridine orange K to compound K for calf thymus DNA by spectrofluorimetry based McGhee von Hippel method; assay type: nucleic-acid assay; conditions: Bos taurus
[16] = tested on: Nucleic Acid; assay: Ratio of daunomycin K to compound K for calf thymus DNA by spectrofluorimetry based McGhee von Hippel method; assay type: nucleic-acid assay; conditions: Bos taurus
[17] = tested on: Nucleic Acid; assay: Ratio of proflavine K to compound K for calf thymus DNA by spectrofluorimetry based McGhee von Hippel method; assay type: nucleic-acid assay; conditions: Bos taurus
[18] = tested on: Nucleic Acid; assay: Binding affinity to calf thymus DNA assessed as binding constant by spectrofluorimetry based McGhee von Hippel method; assay type: nucleic-acid assay; conditions: Bos taurus
How it was run: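 Fluorescence titration used compound at 26.7 µM in 0.01 M Tris buffer (pH 7.4, 24 °C). ctDNA was added stepwise from 0 to 32 µM bp at 2 µM intervals until spectra stopped changing. Excitation was 384 nm and emission was read at 410–470 nm. Binding constant K was derived by the McGhee–von Hippel method from Scatchard plot data.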

[19] = tested on: Nucleic Acid; assay: Binding affinity to calf thymus DNA assessed as melting temperature at 5 uM at pH 7.1 by thermal denaturation assay; assay type: nucleic-acid assay; conditions: Bos taurus
[20] = tested on: Nucleic Acid; assay: Binding affinity to calf thymus DNA assessed as hypochromicity at 25 uM by UV-visible spectrophotometry; assay type: nucleic-acid assay; conditions: Bos taurus
How it was run: (§3)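 Absorption spectra were taken in 0.01 M Tris buffer, pH 7.4. Compounds were diluted from DMSO stock to a final 25 µM. Sonicated calf thymus DNA in TE buffer was added at 0–30 µM bp, with concentration set by A260. Shift of λmax (free vs bound) and % hypochromicity were recorded.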

[21] = tested on: Nucleic Acid; assay: Binding affinity to calf thymus DNA assessed as bathochromic shift at 25 uM by UV-visible spectrophotometry; assay type: nucleic-acid assay; conditions: Bos taurus; how it was run: as §3

With `CCC(C)N1C(=O)/C(=C/C(=O)OC)S/C1=N\c1c2ccccc2nc2ccccc12` (stereo unspecified) the IC50 [1] was 1.7 µM, the Activity [2] was “Active” and the Activity [3] was “Active”. For the same compound, the Activity [4] was “Active”, the Activity [5] was “Active” and the Drug uptake [6] was “Active”. The Drug uptake [7] was “Active”, the IC50 [8] was 12.6 µM and the IC50 [9] was 2 µM. The IC50 [10] was 20.8 µM, the IC50 [11] was 7.5 µM and the IC50 [12] was 3.3 µM. For the same compound, the IC50 [13] was 3.4 µM, the IC50 [14] was 2.1 µM and the Ratio [15] was 10. For the same compound, the Ratio [16] was 10, the Ratio [17] was 10 and the K [18] was 2.21 ×10⁶ /M. The Tm [19] was 75 °C, the Activity [20] was 26.3% and the Activity [21] was “Active”.

From ChEMBL document CHEMBL2203053, “DNA binding acridine-thiazolidinone agents affecting intracellular glutathione” (Bioorg Med Chem, 2012)
